Compounds with a hit are over-represented: about 3.6% of the library has one in this group of screens.
PfHsp90 yeast 2 – inhibits growth of yeast expressing Plasmodium falciparum Hsp90; S. cerevisiae expressing PfHsp90, BacTiter-Glo ATP, 48 h; yeast lacking PDR1 and PDR3 efflux regulators; inhibition, % at 9.4 µM; actives 0.32% (n = 310,000); AID 504621;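 active = every replicate shows inhibition above about 80%, whatever the replicate mean, limit read from the data; inconclusive = mean inhibition reaches the set limit but some replicate falls short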
Beta cell apopt – beta cell apoptosis inhibition; INS-1E cytokine-induced death, ATP luminescence, 48 h; percent of positive-control rescue, neutral wells zero; protection from apoptosis, % (test concentration not listed); actives 0.8% (n = 300,000);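 active = Every replicate reaches about 75%, or at least half do and their mean reaches it too, limit read from the data; inconclusive = At least half of replicates reach the limit but their mean does not; inactive = Under half of replicates reach the limit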;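 also: higher means more ATP so stronger rescue from cytokine killing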
HIF activator – HIF pathway transcriptional activation. U2OS HRE-luciferase reporter, luminescence; normalized: DMSO 0%, desferrioxamine 100%. activation, % at 7.5 µM (by protocol). actives 0.32% (n = 300,000);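 active = mean activation of at least 10% of the iron chelator positive control signal, with at least half of replicates also reaching 10%; inconclusive = mean and replicate majority disagree about reaching 10%; inactive = mean and most replicates under 10%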
T cruzi inh – T. cruzi replication inhibition. T. cruzi beta-gal in NIH3T3, luminescence, 90 h. inhibition, % (concentration not given with the values). actives 1.4% (n = 300,000);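 active = mean inhibition across valid replicates above about 55%, limit read from the data; inconclusive = mean below that limit but half or more replicates reach it; inactive = mean below it, under half of replicates reach it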;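 also: signal also drops with host cell toxicity which is not excluded here; higher percent means less beta-gal luminescence so fewer parasites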
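System: Mouse NIH/3T3 fibroblasts infected with β-gal-expressing T. cruzi Tulahuen C4 | Quantity: NIH/3T3 cells, 5,000 per well | Reagent: 5000 reporter trypomastigotes per well | Dosing: Compound pinned at 50 nL/well, DMSO | Schedule: 3 h host attachment, then at least 90 h co-culture | Detection: GalScreen luminescence, 60 min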
CSC inhib – cancer stem cell inhibition; inhibition, % at 7.5 µM; cancer stem cell-like cells viability, luminescence; actives 1.1% (n = 300,000); in the data active = inhibition above about 75%; inconclusive = no clear call, values can overlap the other calls; tested in HMLE shEcad cells
SKKanGAS inh – blocks kanamycin growth of S. pyogenes SKKanGAS strain. BacTiter-Glo, 6 h. inhibition, % at 7.5 µM. actives 1.3% (n = 300,000);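 active = mean replicate score, as percent of positive control median, at least 50; inconclusive = mean below 50 but one replicate at or above 50; inactive = mean and every replicate below 50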;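 also: strain carries kanamycin resistance gene driven by streptokinase promoter and grows in 40 µg/ml kanamycin; loss of luminescence reflects streptokinase promoter inhibition or plain growth inhibition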
A number is an active result.

Results for COC(=O)c1cc(C(=O)Nc2nc3ccccc3[nH]2)cc([N+](=O)[O-])c1 ?
PfHsp90 yeast 2: inactive; Beta cell apopt: inactive; HIF activator: inactive; T cruzi inh: inactive; CSC inhib: inactive; SKKanGAS inh: 63

How did CS(=O)(=O)N1CCCC(C(=O)N2CCN(c3cccc(Cl)c3)CC2)C1 (stereo not drawn) do in these assays?
PfHsp90 yeast 2: inactive; HIF activator: inactive; T cruzi inh: inactive; CSC inhib: inactive; SKKanGAS inh: inactive

How did CN(C)c1ccc(-c2cc([C@H]3[C@@H]4C=CCC[C@@]4(C)C(=O)N3Cc3ccccc3)ccc2F)cc1 do in these assays?
PfHsp90 yeast 2: inactive; Beta cell apopt: inactive; HIF activator: inactive; T cruzi inh: inactive; CSC inhib: 104; SKKanGAS inh: inactive

What do the screens show for `COc1ccc(CNCC(O)(c2ccc(Cl)cc2)c2ccc(Cl)cc2)cc1`?
PfHsp90 yeast 2: inactive; Beta cell apopt: inactive; HIF activator: inactive; T cruzi inh: inactive; CSC inhib: inactive; SKKanGAS inh: 59.2

What do the screens show for `O=C(Nc1ccc(Cl)cc1)N1CCCN(c2ccc(C(F)(F)F)cc2[N+](=O)[O-])CC1`?
PfHsp90 yeast 2: inactive; Beta cell apopt: inactive; HIF activator: inactive; T cruzi inh: inactive; CSC inhib: 83; SKKanGAS inh: inactive

How did O=C(C1=C[C@H](c2ccccc2)C[C@H](OCCCCO)O1)N1CCN(Cc2ccccc2)CC1 do in these assays?
PfHsp90 yeast 2: inactive; Beta cell apopt: inactive; HIF activator: inactive; T cruzi inh: inconclusive; CSC inhib: inactive; SKKanGAS inh: inactive

What do the screens show for `COc1ccc(N2CC(NC(=O)c3ccc4ccccc4c3)CC2=O)cc1OC` (stereo not drawn)?
PfHsp90 yeast 2: inactive; Beta cell apopt: inactive; HIF activator: inactive; T cruzi inh: inactive; CSC inhib: inactive; SKKanGAS inh: inactive

Results for CCN(C(=O)c1ccc(C(C)(C)C)cc1)c1nnc(Cn2nnc3ccccc32)s1 ?
PfHsp90 yeast 2: inactive; Beta cell apopt: 111.8; HIF activator: inactive; T cruzi inh: inactive; CSC inhib: inactive; SKKanGAS inh: inactive

What do the screens show for `O=c1[nH]c(CSc2nc3ccccc3s2)nc2ccccc12`?
PfHsp90 yeast 2: inactive; Beta cell apopt: inactive; HIF activator: inactive; T cruzi inh: inactive; CSC inhib: inactive; SKKanGAS inh: inactive

Results for CCCC(=O)NC(NC(=S)Nc1ccc(S(N)(=O)=O)cc1)C(Cl)(Cl)Cl (stereo not drawn) ?
PfHsp90 yeast 2: inactive; Beta cell apopt: inactive; HIF activator: inactive; T cruzi inh: inactive; CSC inhib: inactive; SKKanGAS inh: inactive

Results for O=[N+]([O-])c1ccc(S(=O)(=O)NCC(c2cccnc2)N2CCc3ccccc32)cc1 (stereo not drawn) ?
HIF activator: inactive; T cruzi inh: 69.6; CSC inhib: inactive; SKKanGAS inh: inactive

What do the screens show for `CCOc1ccc(Br)cc1C1=CC(=O)C[C@H](c2ccc(OC)cc2)C1`?
PfHsp90 yeast 2: inactive; Beta cell apopt: inactive; CSC inhib: 82

What do the screens show for `O=C(/C(=C\c1ccccc1)c1nc2ccccc2[nH]1)c1ccc(Cl)cc1`?
PfHsp90 yeast 2: 104; Beta cell apopt: inactive; HIF activator: inactive; T cruzi inh: inactive; CSC inhib: 79; SKKanGAS inh: inactive

What do the screens show for `O=C(C1=C[C@@H](C2CC2)C[C@@H](OCCCCO)O1)N1CCN(Cc2ccc3c(c2)OCO3)CC1`?
PfHsp90 yeast 2: inactive; Beta cell apopt: inactive; HIF activator: 40; T cruzi inh: inactive; CSC inhib: inactive; SKKanGAS inh: inactive

Results for Cc1ccc(NC2CCCN(C(=O)CCC3=NNC(=O)CC3)C2)cc1C (stereo not drawn) ?
PfHsp90 yeast 2: inactive; Beta cell apopt: inactive; HIF activator: inactive; T cruzi inh: inactive; CSC inhib: inactive; SKKanGAS inh: inactive

What do the screens show for `CC(C)C[C@H](NC(=O)c1[nH]cnc1C(=O)N[C@@H](C)C(=O)OC(C)(C)C)C(=O)OCc1ccccc1`?
PfHsp90 yeast 2: inactive; Beta cell apopt: inactive; HIF activator: inactive; T cruzi inh: inactive; CSC inhib: inactive; SKKanGAS inh: 73.1

What do the screens show for `C=C(C)COc1ccc(-c2[nH]ncc2Oc2ccc(OC)cc2)c(O)c1`?
PfHsp90 yeast 2: inconclusive; Beta cell apopt: inactive; HIF activator: inactive; T cruzi inh: inactive; CSC inhib: inconclusive; SKKanGAS inh: 56

Results for O=S(=O)(N/N=C/c1ccc(Cl)cc1)c1ccc(Cc2ncc(C(F)(F)F)cc2Cl)s1 ?
PfHsp90 yeast 2: inactive; Beta cell apopt: inactive; HIF activator: inactive; T cruzi inh: inactive; CSC inhib: inactive; SKKanGAS inh: 50

Results for O=C(N/N=C/c1ccc(-c2ccccc2[N+](=O)[O-])o1)c1cncc(Br)c1 ?
PfHsp90 yeast 2: inactive; Beta cell apopt: inactive; HIF activator: inactive; T cruzi inh: inactive; CSC inhib: inactive; SKKanGAS inh: inactive

Results for O=C(C1COc2ccccc2O1)N1CCN(c2ccc([N+](=O)[O-])cc2)CC1 (stereo not drawn) ?
PfHsp90 yeast 2: inactive; Beta cell apopt: inactive; CSC inhib: inactive

What do the screens show for `COc1ccc(CC(=O)NCCCCc2ccccc2)cc1OC`?
PfHsp90 yeast 2: inactive; Beta cell apopt: inactive; HIF activator: inactive; T cruzi inh: inactive; CSC inhib: inactive; SKKanGAS inh: inactive

Results for COc1cc(OC)nc(-n2ncc(Br)c(Br)c2=O)n1 ?
PfHsp90 yeast 2: inactive; Beta cell apopt: 99.2; CSC inhib: 106.6

What do the screens show for `Cc1nn(-c2ccccn2)c2nc(-c3cccs3)cc(C(=O)NCc3ccco3)c12`?
PfHsp90 yeast 2: inactive; Beta cell apopt: inactive; HIF activator: inactive; T cruzi inh: inactive; CSC inhib: inactive; SKKanGAS inh: inactive

How did CCCCCC1CCC(c2n[nH]c(=S)n2C)CC1 (stereo not drawn) do in these assays?
PfHsp90 yeast 2: inactive; Beta cell apopt: inactive; HIF activator: inactive; T cruzi inh: 70; CSC inhib: inactive; SKKanGAS inh: inactive

How did C=CCn1c(=O)[nH]c(=O)c2c(N)c(C(=O)c3ccc(OC)cc3)sc21 do in these assays?
PfHsp90 yeast 2: inactive

How did Cc1cccc(NC(=O)c2nc[nH]c2C(=O)N[C@@H](C)c2ccccc2)c1 do in these assays?
PfHsp90 yeast 2: inactive; Beta cell apopt: inactive; CSC inhib: 78.0

What do the screens show for `Cc1onc(-c2cccc(Cl)c2Cl)c1C(=O)O/N=C(\N)c1ccc([N+](=O)[O-])o1`?
PfHsp90 yeast 2: inactive; Beta cell apopt: inactive; HIF activator: inactive; T cruzi inh: 77.6; CSC inhib: inactive; SKKanGAS inh: inactive

Results for O=C(COC(=O)c1ccc2ncsc2c1)NCc1ccccc1Cl ?
Beta cell apopt: inactive; CSC inhib: inactive

What do the screens show for `COc1cccc(/C=N/NC(=O)c2ccc([N+](=O)[O-])cc2Cl)c1O`?
PfHsp90 yeast 2: inactive; Beta cell apopt: 88; HIF activator: 11; T cruzi inh: inactive; CSC inhib: inactive; SKKanGAS inh: inactive

Results for c1ccc(-c2nc(NCc3ccco3)c3ccccc3n2)nc1 ?
PfHsp90 yeast 2: inactive; Beta cell apopt: 101; HIF activator: inactive; T cruzi inh: inactive; CSC inhib: inactive; SKKanGAS inh: 95

How did COc1cccc(C(=O)C2CCCN(Cc3ccc(OC)c(Cn4cncn4)c3)C2)c1 (stereo not drawn) do in these assays?
PfHsp90 yeast 2: inactive; Beta cell apopt: inactive; HIF activator: inactive; T cruzi inh: 58; CSC inhib: inactive; SKKanGAS inh: inactive

How did O=C(NCc1nnc(SCC(=O)N2CCN(c3ccccc3)CC2)o1)c1c(F)cccc1Cl do in these assays?
PfHsp90 yeast 2: inactive; Beta cell apopt: inactive; HIF activator: inactive; T cruzi inh: inactive; SKKanGAS inh: inactive

High-throughput results: PubChem, Broad Institute
